Data set [1] has as its system SK-OV-3. Description: Antiproliferative activity against human SKOV3 cells assessed as growth inhibition at 3.16 ug/ml after 48 hrs by XTT assay. The data set is classed as functional. The settings on record: SK-OV-3, 48 h. Summed up:
(§1)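 This is the same 48 h XTT assay: 10-point half-log series, 0.3% final DMSO, 3 h XTT/PMS, A490, with untreated cells as 0% and blanks as 100% inhibition. Inhibition at the highest tested concentration was scored as none (<30%) or moderate (≥30%).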
(In general: Formazan colour is commonly taken as a measure of viable cells.)

Data set [2] is described as follows: Antiproliferative activity against human RKOp27 cells after 48 hrs by XTT assay. The data set is classed as functional, cell-based. The settings on record: RKOp27, 48 h. Summed up: (§2)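 Compounds were added from DMSO stocks as a 10-point half-log dilution series, with final DMSO adjusted to 0.3%. Cells were incubated for 45 h at 37 °C/5% CO2, then with 1 mg/ml XTT plus PMS for a further 3 h. Absorbance at 490 nm was read after 48 h total. Untreated cells were set as 0% and cell-free blanks as 100% inhibition. EC50 came from nonlinear regression of at least two independent assays.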

The subject of data set [3] is NCI-H460. Description: Antiproliferative activity against human NCI-H460 cells after 48 hrs by XTT assay. The data set is classed as functional, cell-based. The settings on record: NCI-H460, 48 h. Summed up: as §2
The nature of data set [4]: Antiproliferative activity against human KB/HeLa cells assessed as growth inhibition at 3.16 ug/ml after 48 hrs by XTT assay. Format: functional. In a few lines:
as §1

A short description of data set [5]: Antiproliferative activity against human RKOp27IND cells assessed as growth inhibition at 3.16 ug/ml after 48 hrs by XTT assay. The data set is classed as functional. In a few lines: as §1
The test system of data set [6] is SF-268. As to the kind of experiment: Antiproliferative activity against human SF268 cells assessed as growth inhibition at 3.16 ug/ml after 48 hrs by XTT assay. Format: functional. The settings on record: SF-268, 48 h. Summed up:
as §1

The nature of data set [7]: Antiproliferative activity against human KB/HeLa cells after 48 hrs by XTT assay. Format: functional, cell-based. In a few lines:
as §2

The nature of data set [8]: Antiproliferative activity against human RKOp27IND cells after 48 hrs by XTT assay. Format: functional, cell-based. In a few lines: (§3)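 Compounds dissolved in DMSO were added as a 10-point half-log dilution series, with final DMSO adjusted to 0.3%. Cells were incubated 45 h at 37 °C/5% CO2, then XTT (1 mg/ml) plus PMS was added for 3 h more (48 h total). Absorbance was read at 490 nm. Untreated cells were set as 0% inhibition and cell-free blanks as 100%. EC50 was fitted by nonlinear regression from ≥2 independent assays and reported as mean ± SD.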

The test system of data set [9] is SF-268. Description: Antiproliferative activity against human SF268 cells after 48 hrs by XTT assay. Format: functional, cell-based. The settings on record: SF-268, 48 h. Summed up: as §2
The subject of data set [10] is SK-OV-3. As to the kind of experiment: Antiproliferative activity against human SKOV3 cells after 48 hrs by XTT assay. Format: functional, cell-based. The settings on record: SK-OV-3, 48 h. In a few lines:
as §3

A short description of data set [11]: Antiproliferative activity against human RKOp27 cells assessed as growth inhibition at 3.16 ug/ml after 48 hrs by XTT assay. Format: functional. The settings on record: RKOp27, 48 h. In a few lines: as §1
The test system of data set [12] is NCI-H460. As to the kind of experiment: Antiproliferative activity against human NCI-H460 cells assessed as growth inhibition at 3.16 ug/ml after 48 hrs by XTT assay. The data set is classed as functional. The settings on record: NCI-H460, 48 h. In a few lines:
as §1

Data set [13] can be described thus: Chemical stability of the compound in KH2PO4/Na2HPO4 buffer at pH 5.5 after 6 hrs by NMR spectroscopy. Format: physicochemical. The settings on record: pH 5.5, 6 h. Summed up:
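Compounds were exposed at 37 °C to a KH2PO4/Na2HPO4 buffer at pH 5.5, prepared according to the European Pharmacopoeia.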

The structures appear in SMILES notation. In brackets after ≈: the same amount, converted by molar mass.

The inhibition is the share of the control response that was lost under treatment. The EC50 is the concentration giving half of the maximal effect.

In the case of `CN(C)CCCc1cn(CCCN(C)C)c2c1C(=O)c1ccncc1C2=O`, the inhibition at 3.16 µg/mL in data set [1], in [4], in data set [5] and in [6] was less than 30% each time. Also, the EC50 in data set [2] and in [3] was greater than 3.16 µg/mL throughout.
On to `O=C1c2ccncc2C(=O)c2c1ccn2CCCCCCCN1CC1`, for which the EC50 in data set [7] is greater than 3.16 µg/mL; in data set [2] it was 1.19 µg/mL (≈ 3.54 µM); in data set [8], greater than 3.16 µg/mL; in [9], greater than 3.16 µg/mL; in data set [3], greater than 3.16 µg/mL; in data set [10], greater than 3.16 µg/mL.
Consider `CS(=O)(=O)OCCCCCCCn1ccc2c1C(=O)c1cnccc1C2=O`, for which the inhibition at 3.16 µg/mL in data set [11], in [12], in data set [1], in data set [4], in data set [5] and in [6] was less than 30% in each case.
Turning to `O=C1c2ccncc2C(=O)c2c1ccn2CCCC1CO1` (stereo not given), the results for the inhibition at 3.16 µg/mL in data set [1], in data set [5] and in data set [6] were less than 30%, less than 30% and no less than 30%, respectively. The concentration giving a half-maximal response (EC50) in [7], in [2] and in data set [3] was greater than 3.16 µg/mL each time. Moreover, the Stability entry in data set [13] is reported as “Stable”.
As for `O=C1c2ccncc2C(=O)c2c1ccn2CC(O)CN1CC1` (stereo not given), the EC50 in [7] was 0.747 µg/mL (≈ 2.51 µM); in data set [2], 0.899 µg/mL (≈ 3.02 µM); in [8], greater than 3.16 µg/mL; in data set [9], greater than 3.16 µg/mL; in data set [3], 2.21 µg/mL (≈ 7.44 µM); in data set [10] it was greater than 3.16 µg/mL.
Regarding `CN(C)CCCc1c[nH]c2c1C(=O)c1ccncc1C2=O`, the inhibition at 3.16 µg/mL in data set [11], in data set [1], in data set [4], in data set [5] and in data set [6] was less than 30% each time.
`O=C1c2ccncc2C(=O)c2c1ccn2CC1CO1` (stereo not given): the EC50 in data set [7] turned out to be 0.062 µg/mL (≈ 0.244 µM); in data set [2] it was 0.026 µg/mL (≈ 0.102 µM); in data set [8], 1.3 µg/mL (≈ 5.11 µM); in [9] it was 0.2 µg/mL (≈ 0.787 µM); in [3] it was 0.062 µg/mL (≈ 0.244 µM); in data set [10] it was 0.265 µg/mL (≈ 1.04 µM). In addition, the Stability entry in [13] is listed as “Stable”.
Take `CNCCn1cc(CCN(C)C)c2c1C(=O)c1cnccc1C2=O`: the EC50 in data set [7], in data set [2], in data set [8], in data set [9], in data set [3] and in [10] was greater than 3.16 µg/mL in each case.
For the compound `CN(C)CCc1cn(CCCCCCCOS(C)(=O)=O)c2c1C(=O)c1ccncc1C2=O`, the Stability entry in data set [13] is “Unstable”.
Take `CN(C)CCc1cn(CCCCN2CC2)c2c1C(=O)c1ccncc1C2=O`: the EC50 in data set [7] amounted to 0.512 µg/mL (≈ 1.4 µM); in data set [2], 0.205 µg/mL (≈ 0.559 µM); in data set [8], 1.35 µg/mL (≈ 3.68 µM); in data set [9], 1.39 µg/mL (≈ 3.8 µM); in data set [3] it was 0.722 µg/mL (≈ 1.97 µM); in data set [10], 1.51 µg/mL (≈ 4.12 µM).
Take `CN(C)CCc1c[nH]c2c1C(=O)c1ccncc1C2=O`: the inhibition at 3.16 µg/mL in [11], in data set [12], in data set [1], in data set [4], in data set [5] and in [6] was less than 30% throughout.
In the case of `CN(C)CCc1cn(CCNCCO)c2c1C(=O)c1ccncc1C2=O`, the inhibition at 3.16 µg/mL in data set [12], in [1] and in data set [5] was less than 30% each time. For the same compound, the EC50 in data set [7], in [2] and in data set [9] was greater than 3.16 µg/mL in each case.
As to `CN(C)CCc1cn(CCN(C)C)c2c1C(=O)c1ccncc1C2=O`, the inhibition at 3.16 µg/mL in [11], in data set [12], in data set [1], in [4], in data set [5] and in data set [6] was less than 30% each time.
Turning to `O=C1c2ccncc2C(=O)c2c1ccn2CCCCN1CC1`, the EC50 in data set [7] was found to be 0.549 µg/mL (≈ 1.86 µM); in data set [2], 0.299 µg/mL (≈ 1.01 µM); in data set [8], 2.23 µg/mL (≈ 7.55 µM); in [9], 1.89 µg/mL (≈ 6.41 µM); in data set [3], 0.727 µg/mL (≈ 2.46 µM); in data set [10], 2.19 µg/mL (≈ 7.4 µM).

These data come from ChEMBL document CHEMBL1770061, “Synthesis and antiproliferative activity of new cytotoxic azanaphthoquinone pyrrolo-annelated derivatives: Part II” (Bioorg Med Chem Lett, 2011).
